In ChEMBL document CHEMBL4364271, “Unveiling the Importance of Amide Protons in CSP:ComD Interactions in Streptococcus pneumoniae” (ACS Med Chem Lett, 2019):
The source made the active and inactive calls. The calls are words filed in the database; no cut-off is given here. Non-standard residues stand in square brackets, D forms with d. Residues, ends and D or L forms follow the SMILES beside them. NMeR = CN[C@@H](CCCNC(=N)N)C(=O)O; NMeF = CN[C@@H](Cc1ccccc1)C(=O)O; NMeI = CC[C@H](C)[C@H](NC)C(=O)O; NMeE = CN[C@@H](CCC(=O)O)C(=O)O; NMeL = CN[C@@H](CC(C)C)C(=O)O; NMeM = CN[C@@H](CCSC)C(=O)O

Assays:
[1] = tested on: Streptococcus pneumoniae D39; experiment: Agonist activity at ComD1 receptor in Streptococcus pneumoniae D39 harboring pcomX/lacZ reporter gene at 10 uM incubated for 30 mins by ONPG based beta-galactosidase assay relative to native CSP1
How it was run: (§1)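 Single-dose screen of synthetic peptide at 10 μM in wild-type reporter strains (D39 for ComD1, TIGR4 for ComD2) producing their own CSP and carrying lacZ under the comX promoter. β-gal activity in Miller units normalized to native CSP (CSP1 or CSP2, 100%); DMSO 0%. Triplicates over three separate trials.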

[2] = tested on: Streptococcus pneumoniae D39; experiment: Antagonist activity at ComD1 receptor in Streptococcus pneumoniae D39 harboring pcomX/lacZ reporter gene assessed as inhibiton of CSP1-stimulated maximum signal at 10 uM preincubated for 30 mins followed by 50 nM CSP1 addition by ONPG based beta-galactosidase assay relative to native CSP1
How it was run: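 Inhibition screen: peptides at 10 μM against CSP1 50 nM (D39, ComD1) or CSP2 250 nM (TIGR4, ComD2), in comX-lacZ reporter strains. β-gal Miller units normalized to CSP alone (100%) and DMSO (0%). Triplicates over three separate trials.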

[3] = Agonist activity at ComD2 receptor in Streptococcus pneumoniae TIGR4 harboring pcomX/lacZ reporter gene incubated for 30 mins by ONPG based beta-galactosidase assay
How it was run: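 Dose-response in wild-type lacZ reporter strains (comX promoter; D39 for ComD1, TIGR4 for ComD2) producing native CSP. Peptides tested over a range of concentrations. β-gal read-out (Miller units) normalized to native CSP. EC50 reported with 95% confidence interval.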

[4] = tested on: Streptococcus pneumoniae TIGR4; experiment: Agonist activity at ComD2 receptor in Streptococcus pneumoniae TIGR4 harboring pcomX/lacZ reporter gene at 10 uM incubated for 30 mins by ONPG based beta-galactosidase assay relative to native CSP2; how it was run: as §1
[5] = Solubility of the compound in ammonium carbonate solution at pH 8; type: physicochemical; settings: buffer

Compound | Activity [1] | inhibition [2] | EC50 [3] | Activity [4] | solubility [5]
CC[C@H](C)[C@H](NC(=O)[C@H](CCCNC(=N)N)NC(=O)[C@H](CCSC)NC(=O)[C@@H](N)CCC(=O)O)C(=O)N[C@@H](CO)C(=O)N[C@@H](CCCNC(=N)N)C(=O)N[C@H](C(=O)N[C@H](C(=O)N[C@@H](CC(C)C)C(=O)N[C@@H](CC(=O)O)C(=O)N[C@@H](Cc1ccccc1)C(=O)N[C@@H](CC(C)C)C(=O)N(C)[C@@H](Cc1ccccc1)C(=O)O)[C@@H](C)CC)[C@@H](C)CC (H-EMRISRIILDFL[NMeF]-OH) | inactive | inactive | 27 nM | > 75% | Insoluble
CC[C@H](C)[C@H](NC(=O)[C@H](CCCNC(=N)N)NC(=O)[C@H](CCSC)NC(=O)[C@@H](N)CCC(=O)O)C(=O)N[C@@H](CO)C(=O)N[C@@H](CCCNC(=N)N)C(=O)N[C@H](C(=O)N[C@H](C(=O)N[C@@H](CC(C)C)C(=O)N[C@@H](CC(=O)O)C(=O)N[C@@H](Cc1ccccc1)C(=O)N(C)[C@@H](CC(C)C)C(=O)N[C@@H](Cc1ccccc1)C(=O)O)[C@@H](C)CC)[C@@H](C)CC (H-EMRISRIILDF[NMeL]F-OH) | inactive | inactive |  | inactive | Insoluble
CC[C@H](C)[C@H](NC(=O)[C@H](CCCNC(=N)N)NC(=O)[C@H](CCSC)NC(=O)[C@@H](N)CCC(=O)O)C(=O)N[C@@H](CO)C(=O)N[C@@H](CCCNC(=N)N)C(=O)N[C@H](C(=O)N[C@H](C(=O)N[C@@H](CC(C)C)C(=O)N[C@@H](CC(=O)O)C(=O)N(C)[C@@H](Cc1ccccc1)C(=O)N[C@@H](CC(C)C)C(=O)N[C@@H](Cc1ccccc1)C(=O)O)[C@@H](C)CC)[C@@H](C)CC (H-EMRISRIILD[NMeF]LF-OH) | inactive | inactive |  | inactive | Insoluble
CC[C@H](C)[C@H](NC(=O)[C@H](CCCNC(=N)N)NC(=O)[C@H](CCSC)NC(=O)[C@@H](N)CCC(=O)O)C(=O)N[C@@H](CO)C(=O)N[C@@H](CCCNC(=N)N)C(=O)N[C@H](C(=O)N[C@H](C(=O)N(C)[C@@H](CC(C)C)C(=O)N[C@@H](CC(=O)O)C(=O)N[C@@H](Cc1ccccc1)C(=O)N[C@@H](CC(C)C)C(=O)N[C@@H](Cc1ccccc1)C(=O)O)[C@@H](C)CC)[C@@H](C)CC (H-EMRISRII[NMeL]DFLF-OH) | inactive | inactive |  | inactive | Insoluble
CC[C@H](C)[C@H](NC(=O)[C@H](CCCNC(=N)N)NC(=O)[C@H](CCSC)NC(=O)[C@@H](N)CCC(=O)O)C(=O)N[C@@H](CO)C(=O)N[C@@H](CCCNC(=N)N)C(=O)N[C@H](C(=O)N(C)[C@H](C(=O)N[C@@H](CC(C)C)C(=O)N[C@@H](CC(=O)O)C(=O)N[C@@H](Cc1ccccc1)C(=O)N[C@@H](CC(C)C)C(=O)N[C@@H](Cc1ccccc1)C(=O)O)[C@@H](C)CC)[C@@H](C)CC (H-EMRISRI[NMeI]LDFLF-OH) | inactive | inactive |  | inactive | Insoluble
CC[C@H](C)[C@@H](C(=O)N[C@@H](CC(C)C)C(=O)N[C@@H](CCC(N)=O)C(=O)N[C@@H](CCCNC(=N)N)C(=O)O)N(C)C(=O)[C@H](Cc1ccccc1)NC(=O)[C@H](CC(=O)O)NC(=O)[C@H](CCCNC(=N)N)NC(=O)[C@H](Cc1ccccc1)NC(=O)[C@H](Cc1ccccc1)NC(=O)[C@H](CCCCN)NC(=O)[C@H](CO)NC(=O)[C@H](CC(C)C)NC(=O)[C@H](CCCNC(=N)N)NC(=O)[C@H](CCSC)NC(=O)[C@@H](N)CCC(=O)O (H-EMRLSKFFRDF[NMeI]LQR-OH) | inactive |  |  | inactive | 
CC[C@H](C)[C@H](NC(=O)[C@H](Cc1ccccc1)N(C)C(=O)[C@H](CC(=O)O)NC(=O)[C@H](CCCNC(=N)N)NC(=O)[C@H](Cc1ccccc1)NC(=O)[C@H](Cc1ccccc1)NC(=O)[C@H](CCCCN)NC(=O)[C@H](CO)NC(=O)[C@H](CC(C)C)NC(=O)[C@H](CCCNC(=N)N)NC(=O)[C@H](CCSC)NC(=O)[C@@H](N)CCC(=O)O)C(=O)N[C@@H](CC(C)C)C(=O)N[C@@H](CCC(N)=O)C(=O)N[C@@H](CCCNC(=N)N)C(=O)O (H-EMRLSKFFRD[NMeF]ILQR-OH) | inactive |  | > 1000 nM | > 75% | 
CC[C@H](C)[C@H](NC(=O)[C@H](Cc1ccccc1)NC(=O)[C@H](CC(=O)O)NC(=O)[C@H](CCCNC(=N)N)N(C)C(=O)[C@H](Cc1ccccc1)NC(=O)[C@H](Cc1ccccc1)NC(=O)[C@H](CCCCN)NC(=O)[C@H](CO)NC(=O)[C@H](CC(C)C)NC(=O)[C@H](CCCNC(=N)N)NC(=O)[C@H](CCSC)NC(=O)[C@@H](N)CCC(=O)O)C(=O)N[C@@H](CC(C)C)C(=O)N[C@@H](CCC(N)=O)C(=O)N[C@@H](CCCNC(=N)N)C(=O)O (H-EMRLSKFF[NMeR]DFILQR-OH) | inactive |  |  | inactive | 
CC[C@H](C)[C@H](NC(=O)[C@H](CCCNC(=N)N)NC(=O)[C@H](CO)NC(=O)[C@@H](NC(=O)[C@H](CCCNC(=N)N)N(C)C(=O)[C@H](CCSC)NC(=O)[C@@H](N)CCC(=O)O)[C@@H](C)CC)C(=O)N[C@H](C(=O)N[C@@H](CC(C)C)C(=O)N[C@@H](CC(=O)O)C(=O)N[C@@H](Cc1ccccc1)C(=O)N[C@@H](CC(C)C)C(=O)N[C@@H](Cc1ccccc1)C(=O)O)[C@@H](C)CC (H-EM[NMeR]ISRIILDFLF-OH) | inactive | inactive |  | inactive | Insoluble
CC[C@H](C)[C@H](NC(=O)[C@H](Cc1ccccc1)NC(=O)[C@H](CC(=O)O)NC(=O)[C@H](CCCNC(=N)N)NC(=O)[C@H](Cc1ccccc1)NC(=O)[C@H](Cc1ccccc1)NC(=O)[C@H](CCCCN)NC(=O)[C@H](CO)NC(=O)[C@H](CC(C)C)NC(=O)[C@H](CCCNC(=N)N)N(C)C(=O)[C@H](CCSC)NC(=O)[C@@H](N)CCC(=O)O)C(=O)N[C@@H](CC(C)C)C(=O)N[C@@H](CCC(N)=O)C(=O)N[C@@H](CCCNC(=N)N)C(=O)O (H-EM[NMeR]LSKFFRDFILQR-OH) | inactive |  |  | inactive | 
CC[C@H](C)[C@H](NC(=O)[C@H](Cc1ccccc1)NC(=O)[C@H](CC(=O)O)NC(=O)[C@H](CCCNC(=N)N)NC(=O)[C@H](Cc1ccccc1)NC(=O)[C@H](Cc1ccccc1)NC(=O)[C@H](CCCCN)NC(=O)[C@H](CO)NC(=O)[C@H](CC(C)C)NC(=O)[C@H](CCCNC(=N)N)NC(=O)[C@H](CCSC)N(C)C(=O)[C@@H](N)CCC(=O)O)C(=O)N[C@@H](CC(C)C)C(=O)N[C@@H](CCC(N)=O)C(=O)N[C@@H](CCCNC(=N)N)C(=O)O (H-E[NMeM]RLSKFFRDFILQR-OH) | inactive |  |  | inactive | 
CC[C@H](C)[C@H](NC(=O)[C@H](Cc1ccccc1)NC(=O)[C@H](CC(=O)O)NC(=O)[C@H](CCCNC(=N)N)NC(=O)[C@H](Cc1ccccc1)NC(=O)[C@H](Cc1ccccc1)NC(=O)[C@H](CCCCN)NC(=O)[C@H](CO)NC(=O)[C@H](CC(C)C)NC(=O)[C@H](CCCNC(=N)N)NC(=O)[C@H](CCSC)NC(=O)[C@H](CCC(=O)O)NC)C(=O)N[C@@H](CC(C)C)C(=O)N[C@@H](CCC(N)=O)C(=O)N[C@@H](CCCNC(=N)N)C(=O)O (H-[NMeE]MRLSKFFRDFILQR-OH) | inactive |  |  | inactive | 
H-EMRISRIILDFLF-OH |  |  | 78 nM |  | 
H-EMRISRIILDFLFLRKK-OH |  |  | 51 nM |  | 
